Converted amounts (≈) assume the structure as drawn. Residues, ends and D or L forms follow the SMILES beside them. *: point of attachment. βNA = c1ccc2cc(N*)ccc2c1
How the values were obtained:
Assay type in all cases: functional
Enterobacter cloacae [1] = assay: Antimicrobial activity against Enterobacter cloacae Ec1194 after 18 hrs by rapid INT colorimetric assay; conditions: Ec1194, 18 h
Procedure, shortened: (§1)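 Strains precultured overnight on Mueller-Hinton agar. Sample dissolved in DMSO-MHB, twofold serial dilutions in MHB, inoculum 1.5 × 10^6 CFU/ml; final DMSO below 2.5%. Incubated 37°C 18 h, then 0.2 mg/ml INT added, 30 min at 37°C. MIC = lowest concentration preventing yellow-to-pink change (complete growth inhibition). DMSO-only wells as negative control.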

Klebsiella pneumoniae [2] = assay: Antimicrobial activity against Klebsiella pneumoniae KP63 after 18 hrs by rapid INT colorimetric assay; conditions: KP63, 18 h; procedure, shortened: as §1
Klebsiella aerogenes [3] = assay: Antimicrobial activity against Enterobacter aerogenes EA298 after 18 hrs by rapid INT colorimetric assay in presence of efflux pump inhibitor phenylalanine arginine; conditions: EA298, 18 h
Klebsiella aerogenes [4] = assay: Antimicrobial activity against Enterobacter aerogenes EA289 after 18 hrs by rapid INT colorimetric assay; conditions: EA289, 18 h; procedure, shortened: as §1
Escherichia coli [5] = assay: Antimicrobial activity against tetracycline-resistant Escherichia coli AG100A after 18 hrs by rapid INT colorimetric assay in presence of efflux pump inhibitor phenylalanine arginine
Procedure, shortened: (§2)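 Broth microdilution MIC in Mueller-Hinton broth with PAßN at a final 20 μg/ml throughout. Twofold dilutions of sample from DMSO-MHB stock; inoculum 1.5 × 10^6 CFU/ml; 18 h at 37°C, final DMSO <2.5%. Growth read by INT (0.2 mg/ml, 30 min, 37°C). MIC taken as lowest concentration with no pink colour.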

Klebsiella pneumoniae [6] = assay: Antimicrobial activity against Klebsiella pneumoniae KP55 after 18 hrs by rapid INT colorimetric assay in presence of efflux pump inhibitor phenylalanine arginine; conditions: KP55, 18 h
Klebsiella pneumoniae [7] = assay: Antimicrobial activity against Klebsiella pneumoniae ATCC 11296 after 18 hrs by rapid INT colorimetric assay; conditions: ATCC 11296, 18 h
Procedure, shortened: (§3)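 Strains precultured overnight on Mueller-Hinton agar. Samples dissolved in DMSO-MHB, serially diluted twofold in MHB, inoculum 1.5 × 10^6 CFU/ml in MHB added; 37°C, 18 h; final DMSO <2.5%. 0.2 mg/ml INT then added, 30 min at 37°C. MIC = lowest concentration preventing yellow-to-pink reduction, i.e. complete growth inhibition.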

Pseudomonas aeruginosa [8] = assay: Antimicrobial activity against Pseudomonas aeruginosa PAO1 after 18 hrs by rapid INT colorimetric assay in presence of efflux pump inhibitor phenylalanine arginine; conditions: PAO1, 18 h
Escherichia coli [9] = assay: Antimicrobial activity against Escherichia coli ATCC 8739 after 18 hrs by rapid INT colorimetric assay; conditions: ATCC 8739, 18 h; procedure, shortened: as §3
Klebsiella aerogenes [10] = assay: Antimicrobial activity against Enterobacter aerogenes EA294 after 18 hrs by rapid INT colorimetric assay in presence of efflux pump inhibitor phenylalanine arginine; conditions: EA294, 18 h
Klebsiella pneumoniae [11] = assay: Antimicrobial activity against Klebsiella pneumoniae KP55 after 18 hrs by rapid INT colorimetric assay; conditions: KP55, 18 h; procedure, shortened: as §1
Escherichia coli [12] = assay: Antimicrobial activity against Escherichia coli ATCC 8739 after 18 hrs by rapid INT colorimetric assay in presence of efflux pump inhibitor phenylalanine arginine; conditions: ATCC 8739, 18 h; procedure, shortened: as §2
Klebsiella aerogenes [13] = assay: Antimicrobial activity against Enterobacter aerogenes EA27 after 18 hrs by rapid INT colorimetric assay; conditions: EA27, 18 h; procedure, shortened: as §1
Escherichia coli [14] = assay: Antimicrobial activity against Escherichia coli AG100A after 18 hrs by rapid INT colorimetric assay in presence of efflux pump inhibitor phenylalanine arginine
Klebsiella aerogenes [15] = assay: Antimicrobial activity against Enterobacter aerogenes EA-CM64 after 18 hrs by rapid INT colorimetric assay in presence of efflux pump inhibitor phenylalanine arginine; conditions: EA-CM64, 18 h
Klebsiella aerogenes [16] = assay: Antimicrobial activity against Enterobacter aerogenes EA289 after 18 hrs by rapid INT colorimetric assay in presence of efflux pump inhibitor phenylalanine arginine; conditions: EA289, 18 h
Enterobacter cloacae [17] = assay: Antimicrobial activity against Enterobacter cloacae Ec07769 after 18 hrs by rapid INT colorimetric assay in presence of efflux pump inhibitor phenylalanine arginine; conditions: Ec07769, 18 h
Escherichia coli [18] = assay: Antimicrobial activity against Escherichia coli ATCC 10536 after 18 hrs by rapid INT colorimetric assay; conditions: ATCC 10536, 18 h; procedure, shortened: as §1
Klebsiella aerogenes [19] = assay: Antimicrobial activity against Enterobacter aerogenes EA298 after 18 hrs by rapid INT colorimetric assay; conditions: EA298, 18 h; procedure, shortened: as §3
Pseudomonas aeruginosa [20] = assay: Antimicrobial activity against Pseudomonas aeruginosa PA124 after 18 hrs by rapid INT colorimetric assay; conditions: PA124, 18 h; procedure, shortened: as §3
Escherichia coli [21] = assay: Antimicrobial activity against tetracycline-resistant Escherichia coli AG102 after 18 hrs by rapid INT colorimetric assay in presence of efflux pump inhibitor phenylalanine arginine; conditions: AG102, 18 h; procedure, shortened: as §2
Klebsiella aerogenes [22] = assay: Antimicrobial activity against Enterobacter aerogenes EA5 after 18 hrs by rapid INT colorimetric assay in presence of efflux pump inhibitor phenylalanine arginine; conditions: EA5, 18 h
Pseudomonas aeruginosa [23] = assay: Antimicrobial activity against Pseudomonas aeruginosa PA124 after 18 hrs by rapid INT colorimetric assay in presence of efflux pump inhibitor phenylalanine arginine; conditions: PA124, 18 h
Klebsiella aerogenes [24] = assay: Antimicrobial activity against Enterobacter aerogenes ATCC 13048 after 18 hrs by rapid INT colorimetric assay; conditions: ATCC 13048, 18 h; procedure, shortened: as §1
Pseudomonas aeruginosa [25] = assay: Antimicrobial activity against Pseudomonas aeruginosa PAO1 after 18 hrs by rapid INT colorimetric assay; conditions: PAO1, 18 h; procedure, shortened: as §3
Enterobacter cloacae [26] = assay: Antimicrobial activity against Enterobacter cloacae Ec1194 after 18 hrs by rapid INT colorimetric assay in presence of efflux pump inhibitor phenylalanine arginine; conditions: Ec1194, 18 h; procedure, shortened: as §2
Klebsiella pneumoniae [27] = assay: Antimicrobial activity against Klebsiella pneumoniae ATCC 11296 after 18 hrs by rapid INT colorimetric assay in presence of efflux pump inhibitor phenylalanine arginine; conditions: ATCC 11296, 18 h
Klebsiella aerogenes [28] = assay: Antimicrobial activity against Enterobacter aerogenes EA3 after 18 hrs by rapid INT colorimetric assay in presence of efflux pump inhibitor phenylalanine arginine; conditions: EA3, 18 h
Klebsiella pneumoniae [29] = assay: Antimicrobial activity against Klebsiella pneumoniae KP63 after 18 hrs by rapid INT colorimetric assay in presence of efflux pump inhibitor phenylalanine arginine; conditions: KP63, 18 h
Klebsiella aerogenes [30] = assay: Antimicrobial activity against Enterobacter aerogenes EA294 after 18 hrs by rapid INT colorimetric assay; conditions: EA294, 18 h; procedure, shortened: as §3
Escherichia coli [31] = assay: Antimicrobial activity against tetracycline-resistant Escherichia coli AG102 after 18 hrs by rapid INT colorimetric assay; conditions: AG102, 18 h; procedure, shortened: as §3
Escherichia coli [32] = assay: Antimicrobial activity against tetracycline-resistant Escherichia coli AG100A after 18 hrs by rapid INT colorimetric assay; procedure, shortened: as §3
Escherichia coli [33] = assay: Antimicrobial activity against Escherichia coli AG100 after 18 hrs by rapid INT colorimetric assay in presence of efflux pump inhibitor phenylalanine arginine; conditions: AG100, 18 h
Escherichia coli [34] = assay: Antimicrobial activity against Escherichia coli AG100A after 18 hrs by rapid INT colorimetric assay; procedure, shortened: as §3
Klebsiella aerogenes [35] = assay: Antimicrobial activity against Enterobacter aerogenes EA5 after 18 hrs by rapid INT colorimetric assay; conditions: EA5, 18 h; procedure, shortened: as §1
Escherichia coli [36] = assay: Antimicrobial activity against Escherichia coli ATCC 10536 after 18 hrs by rapid INT colorimetric assay in presence of efflux pump inhibitor phenylalanine arginine beta-naphthylamide; conditions: ATCC 10536, 18 h; procedure, shortened: as §2
Klebsiella aerogenes [37] = assay: Antimicrobial activity against Enterobacter aerogenes EA-CM64 after 18 hrs by rapid INT colorimetric assay; conditions: EA-CM64, 18 h; procedure, shortened: as §3
Escherichia coli [38] = assay: Antimicrobial activity against Escherichia coli AG100 after 18 hrs by rapid INT colorimetric assay; conditions: AG100, 18 h; procedure, shortened: as §3
Klebsiella aerogenes [39] = assay: Antimicrobial activity against Enterobacter aerogenes ATCC 13048 after 18 hrs by rapid INT colorimetric assay in presence of efflux pump inhibitor phenylalanine arginine; conditions: ATCC 13048, 18 h
Enterobacter cloacae [40] = assay: Antimicrobial activity against Enterobacter cloacae Ec07769 after 18 hrs by rapid INT colorimetric assay; conditions: Ec07769, 18 h; procedure, shortened: as §1
Klebsiella aerogenes [41] = assay: Antimicrobial activity against Enterobacter aerogenes EA3 after 18 hrs by rapid INT colorimetric assay; conditions: EA3, 18 h; procedure, shortened: as §1
Klebsiella aerogenes [42] = assay: Antimicrobial activity against Enterobacter aerogenes EA27 after 18 hrs by rapid INT colorimetric assay in presence of efflux pump inhibitor phenylalanine arginine; conditions: EA27, 18 h

CCn1cc(C(=O)O)c(=O)c2cc(F)c(N3CCNCC3)cc21 [NORFLOXACIN]
MIC (Enterobacter cloacae [1]): 32 µg/mL (≈ 100 µM)
MIC (Klebsiella pneumoniae [2]): 16 µg/mL (≈ 50.1 µM)
MIC (Klebsiella aerogenes [3]): 8 µg/mL
MIC (Klebsiella aerogenes [4]): 128 µg/mL (≈ 401 µM)
MIC (Escherichia coli [5]): 0.25 µg/mL
MIC (Klebsiella pneumoniae [6]): 8 µg/mL
MIC (Klebsiella pneumoniae [7]): 1 µg/mL (≈ 3.13 µM)
MIC (Pseudomonas aeruginosa [8]): 1 µg/mL
MIC (Escherichia coli [9]): 0.12 µg/mL (≈ 0.376 µM)
MIC (Klebsiella aerogenes [10]): 32 µg/mL
MIC (Klebsiella pneumoniae [11]): 16 µg/mL (≈ 50.1 µM)
MIC (Escherichia coli [12]): 0.12 µg/mL
MIC (Klebsiella aerogenes [13]): 256 µg/mL (≈ 802 µM)
MIC (Escherichia coli [14]): 0.007 µg/mL
MIC (Klebsiella aerogenes [15]): 2 µg/mL
MIC (Klebsiella aerogenes [16]): 128 µg/mL
MIC (Enterobacter cloacae [17]): > 256 µg/mL
MIC (Escherichia coli [18]): 0.06 µg/mL (≈ 0.188 µM)
MIC (Klebsiella aerogenes [19]): 8 µg/mL (≈ 25.1 µM)
MIC (Pseudomonas aeruginosa [20]): 64 µg/mL (≈ 200 µM)
MIC (Escherichia coli [21]): 0.25 µg/mL
MIC (Klebsiella aerogenes [22]): 128 µg/mL
MIC (Pseudomonas aeruginosa [23]): 32 µg/mL
MIC (Klebsiella aerogenes [24]): 0.25 µg/mL (≈ 0.783 µM)
MIC (Pseudomonas aeruginosa [25]): 2 µg/mL (≈ 6.26 µM)
MIC (Enterobacter cloacae [26]): 32 µg/mL
MIC (Klebsiella pneumoniae [27]): 0.5 µg/mL
MIC (Klebsiella aerogenes [28]): 64 µg/mL
MIC (Klebsiella pneumoniae [29]): 4 µg/mL
MIC (Klebsiella aerogenes [30]): 64 µg/mL (≈ 200 µM)
MIC (Escherichia coli [31]): 1 µg/mL (≈ 3.13 µM)
MIC (Escherichia coli [32]): 1 µg/mL (≈ 3.13 µM)
MIC (Escherichia coli [33]): 0.12 µg/mL
MIC (Escherichia coli [34]): 0.03 µg/mL (≈ 0.0939 µM)
MIC (Klebsiella aerogenes [35]): 256 µg/mL (≈ 802 µM)
MIC (Escherichia coli [36]): 0.03 µg/mL
MIC (Klebsiella aerogenes [37]): 4 µg/mL (≈ 12.5 µM)
MIC (Escherichia coli [38]): 0.12 µg/mL (≈ 0.376 µM)
MIC (Klebsiella aerogenes [39]): 0.25 µg/mL
MIC (Enterobacter cloacae [40]): > 256 µg/mL
MIC (Klebsiella aerogenes [41]): 128 µg/mL (≈ 401 µM)
MIC (Klebsiella aerogenes [42]): 128 µg/mL

N=C(N)NCCC[C@H](NC(=O)[C@@H](N)Cc1ccccc1)C(=O)Nc1ccc2ccccc2c1 [PABETAN] (H-Phe-Arg-βNA)
MIC (Enterobacter cloacae [1]): > 256 µg/mL
MIC (Klebsiella pneumoniae [2]): > 256 µg/mL
MIC (Klebsiella aerogenes [4]): > 256 µg/mL
MIC (Klebsiella pneumoniae [7]): 256 µg/mL (≈ 573 µM)
MIC (Escherichia coli [9]): > 256 µg/mL
MIC (Klebsiella pneumoniae [11]): > 256 µg/mL
MIC (Klebsiella aerogenes [13]): > 256 µg/mL
MIC (Escherichia coli [18]): > 256 µg/mL
MIC (Klebsiella aerogenes [19]): > 256 µg/mL
MIC (Pseudomonas aeruginosa [20]): > 256 µg/mL
MIC (Klebsiella aerogenes [24]): > 256 µg/mL
MIC (Pseudomonas aeruginosa [25]): > 256 µg/mL
MIC (Klebsiella aerogenes [30]): > 256 µg/mL
MIC (Escherichia coli [31]): > 256 µg/mL
MIC (Escherichia coli [32]): > 256 µg/mL
MIC (Escherichia coli [34]): 64 µg/mL (≈ 143 µM)
MIC (Klebsiella aerogenes [35]): > 256 µg/mL
MIC (Klebsiella aerogenes [37]): > 256 µg/mL
MIC (Escherichia coli [38]): > 256 µg/mL
MIC (Enterobacter cloacae [40]): > 256 µg/mL
MIC (Klebsiella aerogenes [41]): > 256 µg/mL

Reference: ChEMBL document CHEMBL1255429, “Efflux pumps are involved in the defense of Gram-negative bacteria against the natural products isobavachalcone and diospyrone” (2010)
